This is an account of results in paper PMC11452527 (Nature Communications, 2024).

In series [1] the target is αIIbβ3. Conditions: cited from earlier work.
The subject of the next series is platelets. Conditions: cited from earlier work.
For series [2], the target named is T1, αIIbβ3 (Homo sapiens, UniProt P05106+P08514). The series can be described thus: LIBS AP5 epitope exposure on platelet αIIbβ3. Conditions: washed human platelets; tirofiban 0.17 μM, m-tirofiban 16 μM, Hr10 7.6 μM. In kind it is cell-based. The gist of the method: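 Washed platelets came from citrated blood of drug-free donors: PRP was spun with PGE1 (20 ng/ml final), washed in Ringer's citrate-dextrose, and resuspended in Tyrode's buffer (pH 7.4, 0.02% BSA, 1 mM Ca²⁺/Mg²⁺). Buffer or test compound was preincubated 20 min at RT without stirring, then ADP (20 µM) plus Alexa647-AP5 (10 µg/mL) was added for 30 min at RT. Samples were diluted, fixed in 2% paraformaldehyde, and read by flow-cytometric MFI. Mean + s.e., n = 4 donors.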

A further series deals with human PRP. The series can be described thus: Thrombin-induced clot retraction in platelet-rich plasma. The series is classed as cell-based. Conditions: read-out: IC50clot.
Series [3] concerns the target T1, αIIbβ3. The series can be described thus: ODE model of inhibitor occupancy of αIIbβ3. Conditions: ODEs Eq 16-22.
For series [4], the system named is C57BL/6J mice. The series can be described thus: Thrombin-induced femoral vein thrombosis model. In kind it is in vivo, mouse. Conditions: bolus tirofiban 0.025 μg/g, m-tirofiban 0.3 μg/g.
The next series concerns platelets in whole blood. The series can be described thus: ADP-induced platelet aggregation in 1:1 diluted whole blood. Conditions: Homo sapiens, read-out: IC50agg. In kind it is cell-based.
Series [5] is described as follows: Plasma protein binding by rapid equilibrium dialysis. The series is classed as in vitro ADME. Conditions: human, platelet-free human plasma.
Series [6] relates to C57BL/6J mice. The series can be described thus: Tail vein bleeding model. The series is classed as in vivo, mouse. Conditions: at the dose that suppressed femoral VT.

Like-named read-outs stand apart in the source and are kept apart here.

T1 sequence (P08514 32-887 limits assumed): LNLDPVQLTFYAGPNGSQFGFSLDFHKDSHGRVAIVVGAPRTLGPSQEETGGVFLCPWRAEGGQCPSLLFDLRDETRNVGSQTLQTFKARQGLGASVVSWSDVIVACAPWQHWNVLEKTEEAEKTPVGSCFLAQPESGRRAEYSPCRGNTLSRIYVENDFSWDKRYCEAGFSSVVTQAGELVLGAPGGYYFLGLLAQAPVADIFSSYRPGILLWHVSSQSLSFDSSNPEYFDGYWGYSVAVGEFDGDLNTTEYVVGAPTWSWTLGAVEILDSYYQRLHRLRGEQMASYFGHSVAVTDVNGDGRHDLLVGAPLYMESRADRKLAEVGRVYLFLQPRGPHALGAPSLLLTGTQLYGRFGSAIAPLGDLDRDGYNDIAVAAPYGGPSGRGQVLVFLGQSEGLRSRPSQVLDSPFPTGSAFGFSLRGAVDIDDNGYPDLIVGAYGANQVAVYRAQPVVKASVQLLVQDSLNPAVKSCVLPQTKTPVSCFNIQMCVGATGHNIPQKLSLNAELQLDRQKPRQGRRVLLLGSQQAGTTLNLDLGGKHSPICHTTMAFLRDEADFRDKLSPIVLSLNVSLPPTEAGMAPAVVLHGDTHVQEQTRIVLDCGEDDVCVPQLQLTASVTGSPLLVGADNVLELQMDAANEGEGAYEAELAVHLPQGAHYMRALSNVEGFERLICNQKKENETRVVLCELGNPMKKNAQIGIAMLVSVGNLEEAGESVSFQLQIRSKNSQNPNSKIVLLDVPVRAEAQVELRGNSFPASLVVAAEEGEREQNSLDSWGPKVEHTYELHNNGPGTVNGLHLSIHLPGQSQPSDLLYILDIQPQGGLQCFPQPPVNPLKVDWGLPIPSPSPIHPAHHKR
T1 sequence (P08514 891-1039 partner limits assumed): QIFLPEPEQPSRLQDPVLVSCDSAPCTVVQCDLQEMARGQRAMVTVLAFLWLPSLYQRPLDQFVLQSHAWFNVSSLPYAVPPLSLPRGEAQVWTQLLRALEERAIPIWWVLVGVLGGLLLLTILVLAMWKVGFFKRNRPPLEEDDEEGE
T1 sequence (P05106 27-788): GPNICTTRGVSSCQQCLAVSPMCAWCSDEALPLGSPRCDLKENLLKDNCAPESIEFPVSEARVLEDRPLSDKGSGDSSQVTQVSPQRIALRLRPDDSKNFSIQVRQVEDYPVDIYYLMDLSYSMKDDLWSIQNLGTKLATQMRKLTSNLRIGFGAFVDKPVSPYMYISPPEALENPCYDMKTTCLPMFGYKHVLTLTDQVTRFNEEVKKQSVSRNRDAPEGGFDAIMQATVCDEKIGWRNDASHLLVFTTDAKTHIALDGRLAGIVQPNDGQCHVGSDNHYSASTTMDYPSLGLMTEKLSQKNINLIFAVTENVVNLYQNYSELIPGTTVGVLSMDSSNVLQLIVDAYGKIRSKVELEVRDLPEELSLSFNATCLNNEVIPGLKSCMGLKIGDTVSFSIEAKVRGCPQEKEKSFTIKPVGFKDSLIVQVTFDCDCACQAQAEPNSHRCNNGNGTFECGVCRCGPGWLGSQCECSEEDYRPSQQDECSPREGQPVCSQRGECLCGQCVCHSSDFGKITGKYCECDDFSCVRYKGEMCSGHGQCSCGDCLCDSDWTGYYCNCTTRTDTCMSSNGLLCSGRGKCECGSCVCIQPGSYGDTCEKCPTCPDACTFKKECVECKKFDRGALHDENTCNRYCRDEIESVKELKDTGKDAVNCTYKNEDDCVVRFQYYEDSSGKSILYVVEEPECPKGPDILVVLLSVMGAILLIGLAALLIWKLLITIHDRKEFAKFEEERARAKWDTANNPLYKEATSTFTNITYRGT

Take fibrinogen: on αIIbβ3 [1] (read-out: Kd,F of fibrinogen to αIIbβ3, assumed in ODE model ref 58), the Kd is 143 nM.
`N=C(N)c1ccc(C(=O)N[C@@H](Cc2ccc([N+](=O)[O-])cc2)C(=O)N2CCc3nn(CC(=O)O)cc3C2)cc1` [UR-2922]: the IC50clot/IC50agg ratio in the series on platelets was 20.63. Moreover, the Kd at αIIbβ3 [1] (read-out: mean Kd to αIIbβ3) is 0.3 nM.
Turning to `CCCCS(=O)(=O)N[C@@H](Cc1ccc(OCCCCC2CCNCC2)cc1)C(=O)O` [tirofiban], at αIIbβ3 [2], the “AP5 epitope expression above that seen with ADP (or thrombin) alone” value is reported as “large increase”. The IC50 was 162 ± 61 nM in the series with human PRP and 6 ± 0.58 nM with platelets in whole blood. The “concentration for 50% occupancy of αIIbβ3 (50% OCCL:T)” value on αIIbβ3 [3] (1:1 diluted whole blood) is on record as 26.5 nM; on αIIbβ3 [3] (undiluted whole blood), 38.0 nM. In addition, the “total accumulation of fibrin vs untreated” value in the series on C57BL/6J mice [4] is given as “significant only at a p-value of 0.0606”. Moreover, the fraction unbound at 24 h, 2 µM in series [5] worked out at 0.413 ± 0.0303. The Kd on αIIbβ3 [1] (read-out: Kd for pretreated (inactive) αIIbβ3) was 15 nM. In the series on C57BL/6J mice [6], the “bleeding time vs PBS” value is “prolonged bleeding time”. For the same compound, the “bleeding vs PBS” value in the series on C57BL/6J mice [6] was “significant bleeding”.

As a reminder, the Kd is a measure of binding affinity in units of concentration. As usually defined, the fraction unbound is free concentration divided by total concentration. High values mean weak binding, low ones extensive binding.
